# MrgX1 allo act: human MrgX1 positive allosteric modulation, primary screen. actives 0.63% (n = 310,000). AID 588675. B-score at 10 µM. MrgX1-HEK293, Fluo-4 calcium flux, FDSS; stronger effect = higher value. Q96LB2;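 active means plate-corrected calcium response at least 3 library SD above typical, normal starting fluorescence, not activating the receptor alone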;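 further: compound read alongside a low EC10 to EC30 dose of BAM8-22 agonist; peak minus trough fluorescence over baseline measured at the second addition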
# Target sequence (Q96LB2 whole entry, looked up): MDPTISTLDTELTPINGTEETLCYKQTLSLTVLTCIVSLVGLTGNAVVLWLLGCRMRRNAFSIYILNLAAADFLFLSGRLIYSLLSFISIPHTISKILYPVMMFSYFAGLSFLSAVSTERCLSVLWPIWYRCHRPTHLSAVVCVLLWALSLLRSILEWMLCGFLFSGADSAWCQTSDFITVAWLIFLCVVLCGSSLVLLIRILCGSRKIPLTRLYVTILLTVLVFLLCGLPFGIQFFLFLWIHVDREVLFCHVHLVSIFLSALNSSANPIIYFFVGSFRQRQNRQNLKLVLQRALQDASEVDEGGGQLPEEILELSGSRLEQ
# MrgX1 antagonist: blocks BAM8-22 activation of human MrgX1 receptor | Q96LB2 | MRGX1-HEK293 calcium flux, Fluo-4, BAM8-22 antagonism; stronger effect = lower value | B-score at 10 µM | actives 1.3% (n = 310,000) | AID 588676;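 active means calcium-response B-score plate-corrected more than 3 library SD below zero, starting fluorescence within 5 deviations, no agonist response on first addition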;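 further: peak minus trough fluorescence over baseline after final BAM8-22 challenge near maximal dose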
# RGS4 pot: potentiators or activators of RGS4. actives 0.92% (n = 310,000). AID 463111. B-score at 10 µM. HEK293 M3R/inducible RGS4, carbachol calcium flux Fluo4; stronger effect = lower value;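 active means B-score of the integrated calcium signal more than 4 SD below the library mean, with starting fluorescence not abnormally high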;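 further: negative B-score means reduced calcium response which marks RGS4 activation or potentiation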
#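 Reagent: ECmax carbachol challenge; Test system: M3R-expressing HEK293 line, RGS4 induced by doxycycline; Schedule: overnight RGS4 induction, 30 min dye load 37 °C, 20 min compound RT; Detection: calcium dye Fluo4 fluorescence; Read-out: Agonist-evoked peak-minus-minimum fluorescence over baseline, integrated ratio, B score.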
# MrgX1 agonist: agonists of human MrgX1 receptor | Q96LB2 | MrgX1-HEK293 cells, Fluo-4 calcium fluorescence, agonist mode; stronger effect = higher value | B-score at 10 µM | actives 0.44% (n = 310,000);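 active means calcium response B-score plate-corrected fluorescence ratio at least 3 library SD, with starting fluorescence B-score inside 5 SD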
#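 System – MrgX1-expressing HEK293 cells · Incubation – cells plated overnight, dye loaded 0.5 h 37 °C, 0.5 h room temperature · Technique – kinetic Fluo-4 NW fluorescence of intracellular calcium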
# RGS4 block: human RGS4 inhibition; B-score at 10 µM; AID 463165; HEK293 M3R/RGS4 inducible, Fluo-4 calcium flux; stronger effect = higher value; triggered by carbachol at its EC20; actives 0.45% (n = 310,000);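 active means B-score, a plate-corrected calcium signal, over three deviations above library mean, with baseline fluorescence within five deviations of library mean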;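 further: RGS4 expression induced by doxycycline in cells with stable M3 receptor; B-score is computed from the integrated fluorescence ratio over baseline after carbachol; higher B-score means a larger calcium signal and so more RGS4 inhibition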
# Target sequence (P49798 whole entry, looked up): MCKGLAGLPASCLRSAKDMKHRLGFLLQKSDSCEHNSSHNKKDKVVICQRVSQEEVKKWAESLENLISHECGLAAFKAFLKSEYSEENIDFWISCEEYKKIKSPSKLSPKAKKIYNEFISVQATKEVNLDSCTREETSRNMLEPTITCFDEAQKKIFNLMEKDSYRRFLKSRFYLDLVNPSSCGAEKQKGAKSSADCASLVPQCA
# RGS4 block valid: RGS4 inhibitor validation; shares compounds with RGS4 block; HEK293 M3R/RGS4, carbachol calcium Fluo-4 fluorescence; carbachol added at its EC20; 0 = buffer wells, 100 = carbachol control; calcium response, % at 10 µM; actives 65% (n = 1,700); AID 492999;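 active means duplicate-averaged calcium response above the buffer-only control mean plus 5 SD of those controls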;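 further: integrated fluorescence ratio F max minus min over baseline F0; higher response in RGS4-induced cells means RGS4 inhibition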
# M3R Ca ctr: non-induced cell nonspecific activity of RGS4 inhibitors. shares compounds with RGS4 block. HEK293 M3R non-induced, carbachol calcium Fluo-4; submaximal (EC20) carbachol stimulus; buffer wells 0%, carbachol control wells 100%. activity (percent), % at 10 µM. actives 20% (n = 1,900). AID 493000; call rule not given here;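 further: RGS4 induction absent so cells express M3R without RGS4; higher means more calcium signal and flags a non-specific hit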
# RGS4 inh ctr2: signal in non-induced cells without carbachol, RGS4 inhibitor counter-screen | shares compounds with RGS4 block | HEK293 M3R/RGS4 non-induced, Fluo-4 calcium, no carbachol; normalised: buffer wells 0%, carbachol wells 100% | calcium response (agonist-mode artifact), % at 10 µM | actives 22% (n = 1,900) | AID 493001;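 active means duplicate-averaged calcium rise in uninduced cells above buffer wells' mean plus 5 SD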
# A number is an active result; – = inactive; · = no result given. An excerpt weighted towards active compounds, which were near 3.5% of everything screened.
SMILES,MrgX1 allo act,MrgX1 antagonist,RGS4 pot,MrgX1 agonist,RGS4 block,RGS4 block valid,M3R Ca ctr,RGS4 inh ctr2
COc1ccc(CNC(=O)C(C)n2ccc3cc(S(=O)(=O)N4CCCCCC4)ccc32)cc1 (stereo not drawn),–,–,–,–,–,·,·,·
O=C1Nc2ccccc2/C1=N\N=C\C1=C(N2CCOCC2)C(=C\c2ccccc2)/CC1,–,–,–,–,–,·,–,–
Nc1nc(Nc2cccc(F)c2)nc(NCc2ccco2)c1[N+](=O)[O-],–,–,–,–,–,–,–,–
Oc1ccc(C2Nc3cccc4cccc(c34)N2)c(O)c1,–,–,–,–,7.7,9.5%,–,–
N#Cc1c(-c2ccccc2)c(-c2ccccc2)nn(CC(=O)NNC(=O)Nc2ccc(Cl)c(Cl)c2)c1=O,–,–,–,–,6.52,27.5%,–,–
O=S1(=O)c2cccc3cccc(c23)N1CCBr,–,–,–,–,–,·,·,·
O=C(/C=C/c1ccccc1)NCCCNC(=O)/C=C/c1ccccc1,–,–,–,–,–,·,·,·
CSCc1cc(N2CCOCC2)nc(-c2ccccc2)n1,–,–,–,–,–,·,·,·
COc1cc(NS(=O)(=O)c2ccc(Nc3nc(-c4ccccn4)cs3)cc2)nc(OC)n1,–,–,–,–,–,·,–,–
CN(C)c1ccc(C(CNS(=O)(=O)c2ccc3ccccc3c2)N2CCOCC2)cc1 (stereo not drawn),–,–,–,–,5.2,5.0%,–,–
COc1ccc(CC(NC(C)=O)C(=O)NC2CCN(S(=O)(=O)c3ccccc3)CC2)c(OC)c1 (stereo not drawn),–,–,–,–,–,·,–,–
Cc1ccc(-c2nc(=S)c3c(n2CC2CCCO2)CC(C)(C)OC3)cc1 (stereo not drawn),–,–,–,–,–,·,·,·
COCc1cc(C)n(CC(=O)OC)c(=O)c1C#N,–,–,–,–,–,·,·,·
C=CCn1c(Cc2cccs2)nnc1SCC(=O)c1ccc2ccccc2c1,–,–,–,–,–,·,·,·
CCOC(=O)/C(=C\c1cccnc1)C(=O)c1cc(C(C)=O)c(Nc2ccccc2)s1,–,–,–,–,6.4,42%,–,9.5%
CCn1cc([N+](=O)[O-])c(C(=O)N2N=C(c3ccc4ccccc4c3)CC2c2ccccc2O)n1 (stereo not drawn),–,–,–,–,–,·,–,–
Cc1ccc(CN2C(=O)C3CCCN3c3ccc(C#N)cc32)cc1 (stereo not drawn),–,–,–,–,–,·,·,·
CSc1ccccc1OCc1cc(C(=O)NCCN2CCCC(O)C2)no1 (stereo not drawn),–,–,–,–,–,·,·,·
O=C1CC2(CCN(C(=O)c3cccc(Br)c3)CC2)Oc2ccccc21,–,–,–,–,–,·,·,·
COc1cc(C2C(C#N)=C(N)Oc3cc(O)ccc32)cc(OC)c1OC (stereo not drawn),–,–,–,–,–,·,·,·
CCOc1ccccc1N1CCN(Cc2cn[nH]c2-c2ccc(F)cc2)CC1,–,–,–,–,6.8,44%,44%,–
CSc1ncccc1C(=O)NCc1ccc(C)cc1,–,–,–,–,–,·,·,·
CCCCSc1nnc(-c2ccccc2)c2ccccc12,–,–,–,–,–,·,·,·
COc1ccc(CNC(=O)CCNS(=O)(=O)c2ccc(Cl)cc2)cc1,–,–,–,–,–,·,–,–
COc1cc(/C=C2\C(=N)N3N=C(S(=O)(=O)CC(C)C)SC3=NC2=O)ccc1OC(=O)c1ccco1,–,–,–,–,–,·,·,·
SMILES,MrgX1 allo act,MrgX1 antagonist,RGS4 pot,MrgX1 agonist,RGS4 block,RGS4 block valid,M3R Ca ctr,RGS4 inh ctr2
COC(=O)c1ccc(CSc2nnc(Nc3ccc(C)cc3)s2)o1,–,–,–,–,–,·,·,·
O=C(NNc1nc(=O)c2cccnc2s1)c1ccccc1O,–,–,–,–,5.2,18%,–,–
CC(=N\Nc1ccccc1)/C(=N/O)C(=O)Nc1ccccc1,–,–,–,–,–,·,–,–
COc1cc2cc(/C=C/C(=O)c3ccco3)c(Cl)nc2cc1OC,–,–,–,–,8.1,16%,–,20%
COc1ccc(-c2sc3ccccc3c2C#CCCO)cc1,–,–,–,–,4.87,9.0%,–,–
CCn1c(=O)c2cc(C(=O)N(C)c3cc(C)ccc3OC)sc2c2ccccc21,–,–,–,–,6,30%,60%,–
CC(C)c1ccc(C(C(=O)NC2CCCCC2)N(C(=O)c2csnn2)C2CC2)cc1 (stereo not drawn),–,–,–,–,–,·,·,·
O=C(Cc1ccc(Br)c2ccccc12)N/N=C/c1ccccn1,–,–,–,–,5,62%,–,–
Nc1c(C(=O)Nc2ccccc2F)sc2nc(-c3cccnc3)ccc12,–,–,–,–,–,·,·,·
O=C(CSC1=NCCS1)NC1CCCC1,–,–,–,–,–,·,·,·
COc1ccc(C(C[N+](=O)[O-])c2c(-c3ccccc3)cc3ccccn23)c(OC)c1 (stereo not drawn),–,–,–,54.3,–,–,–,20.0%
O=C(CN1C(=O)/C(=C/c2ccccc2)Sc2ccccc21)NCCCN1CCOCC1,–,–,–,–,–,·,·,·
COc1ccc(-c2sc3ccccc3c2C#CCO)cc1,–,–,–,–,–,–,–,–
C=CCNc1ncnc2c1ncn2C1OC(CO)C(O)C1O (stereo not drawn),–,–,–,–,4.85,18.0%,67.0%,–
O=C(CC1C(=O)NCCN1C(=O)Nc1ccc(C(F)(F)F)cc1)Nc1ccc(F)cc1 (stereo not drawn),–,–,–,–,24,43%,–,8.0%
COc1ccc(/C=C2/C(=O)N(c3ccccc3)N=C2C)cc1OC,–,–,–,–,–,–,–,–
OC(COc1ccccc1)CN(Cc1ccccc1)CC(O)COc1ccccc1 (stereo not drawn),–,–,·,–,·,·,·,·
COc1ccc2cc(-c3[nH]ncc3CN3CCCN(c4ccccc4)CC3)ccc2c1,–,–,–,–,5.5,20%,40%,–
CCCc1cc(=O)[nH]c(SCC(=O)Nc2nc(-c3ccccc3)cs2)n1,–,–,–,–,–,·,·,·
CCN(C(=O)c1ccc(C)c(Br)c1)c1ccccc1,–,–,–,–,–,·,·,·
COc1ccc(-n2c(CNc3ccc(C)cc3)nnc2SCc2ccccc2)cc1,–,–,–,–,–,·,–,–
